From ChEMBL document CHEMBL4513216, “Probing the Open Global Health Chemical Diversity Library for Multistage-Active Starting Points for Next-Generation Antimalarials” (ACS Infect Dis, 2020)

Experiment: Toxicity liver stage against HepG2, at 10uM
Type: cell-based
Set-up: test concentration 10 uM, cell line HepG2-A16-CD81EGFP
Settings: human, HepG2-A16-CD81EGFP cells; read-out: INHIBITION
Outline: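 Uninfected HepG2-A16-CD81EGFP cells, 3 × 10^3 per well, 1536-well, plated on prespotted compound at 10 μM final, parasite-free screening media added to match infected plates; puromycin 10 μM positive, DMSO 0.5% negative; run in parallel with 48 h PbLuc assay at 37 °C, 5% CO2; viability by CellTiter-Glo luminescence, normalized to controls.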

| Compound | cytotoxicity at 10 µM [%] |
| --- | --- |
| Cc1ncoc1C(=O)N1CCOC(Cc2ccccc2)C1 (stereo not given) | 2.23 |
| c1ccc(CNC[C@H]2COCc3nc4cccnc4n32)cc1 | -1.84 |
| CC(C)CCN1C(=O)C2(NC(=O)c3ccccc3O2)c2ccccc21 (stereo not given) | 4.02 |
| CN(C)CCCNC(=O)c1cc(-c2ccc3c(c2)CCO3)n[nH]1 | -12.8 |
| Cc1cc(C)nc(NCCC(=O)Nc2ccc(Cn3cncn3)cc2)n1 | -2.82 |
| N#Cc1ccc(OC2CCN(C(=O)c3cncc(Br)c3)CC2)nc1 | 3.05 |
| COCCNC(=O)c1cc2c(nc1O)CC(c1cccs1)CC2=O (stereo not given) | 11.9 |
| Cc1cc(O)c(OCC(=O)Nc2nc3c(s2)CCCCC3)cn1 | 3.93 |
| Cn1ncc2c1NC(=O)CC2c1ccccc1Cl (stereo not given) | 55.7 |
| Cn1ccnc1-c1nc(N2CCCCC2)ncc1-c1ccccc1F | 12.4 |
| Oc1nc(N2CCOCC2)nc2c1CCN(Cc1cccc(F)c1)CC2 | -8.08 |
| NC(=O)C1(CCCc2ccccn2)CCCN(Cc2ccncc2)C1 (stereo not given) | -4.8 |
| Cc1cc(C)c2cc(CNCc3ccc(C)o3)c3nn(C)c(=O)n3c2c1 | -1.83 |
| Cc1nc(C)c(C(=O)Nc2cnn(CC(=O)NC3CCCC3)c2)s1 | -3.33 |
| O=C(N[C@@H]1CN(CCc2ccc(F)cc2)C[C@H]1O)c1cscn1 | -3.08 |
| COC(=O)CNC(=O)c1nc(-c2ccccc2OC)c2cnccn12 | 8.6 |
| CC(C)NC(=O)N1CCCCC1c1nnc2n1CCNC2 (stereo not given) | 14.3 |
| O=C(NCc1nnc2n1CCCCC2)N(CC1CCOC1)C1CC1 (stereo not given) | 5.63 |
| Cc1cc(C)n(CCN2CCC(N(C)Cc3nnc(C)n3C)C2)n1 (stereo not given) | 2.35 |
| CN(C)C1(CNC(=O)c2c(O)cc(Cl)cc2Cl)CCOCC1 | -9.46 |
| CC(C)CCc1noc(C[S+]([O-])CC(=O)NCc2ccccc2)n1 (stereo not given) | 5.28 |
| COc1ccc(CCCC(=O)N2CCCC(n3cncn3)C2)cc1 (stereo not given) | -6.96 |
| CCOc1c(F)cccc1C(=O)N(c1cccnc1)C(C)C | 1.52 |
| CNC(=O)NC(=O)CSC(C)c1ccccc1F (stereo not given) | -14.4 |
| Cc1cc(C2CCCN2C(=O)NCc2cccnc2)on1 (stereo not given) | 0.458 |
| O=C(NCC1CCCCC1)NC1CCCc2c1cnn2CCO (stereo not given) | -2.92 |
| N#Cc1cccc(OCCN2CCCC2C(=O)N2CCSCC2)c1 (stereo not given) | 9.06 |

| Compound | cytotoxicity at 10 µM [%] |
| --- | --- |
| Cc1ccc(C2CN(C(=O)c3c(C)cc(C)[nH]c3=O)CCO2)c(C)c1 (stereo not given) | -19.8 |
| CS(=O)(=O)CCC(=O)N(Cc1c(F)cccc1F)C1CCCC1 | -12.9 |
| CC(C)c1nc(S(=O)(=O)N(C)c2ccc(F)cc2)c[nH]1 | -0.131 |
| Cn1ccnc1CN(CCCO)CC(F)(F)F | 5.68 |
| CC(NC(=O)Nc1nccs1)c1cccnc1 (stereo not given) | -8.81 |
| COc1cc2c(c(OC)c1OC)CCN(CCN1CCCCC1)CC2 | -15.7 |
| COCCOCC(=O)Nc1ccnn1-c1ccc(Cl)cc1 | -11.6 |
| O=C(Nc1ccc2c(c1)C(=O)NC2)c1ccc(S(=O)(=O)C(F)(F)F)cc1 | 36.9 |
| O=C(CN(Cc1ccccc1)CC1CCOCC1)NC(=O)NC1CC1 | -6.49 |
| CN(C(=O)Cc1ccc(NC(=O)NC2CCC2)cc1)c1ccccc1 | -6.11 |
| CC(=O)NCc1nnn2c1CN(c1ncccn1)CCC2 | -107 |
| CN(CCO)C[C@@H]1CN(C2CCN(c3ccccc3Cl)CC2)C[C@@H]1CO | -9.22 |
| COCCn1c(=O)n(Cc2cccc(F)c2F)c2cc(C(=O)O)ccc21 | 9.15 |
| COc1nc2c(cc1C(=O)NCc1noc(-c3ccco3)n1)CCC2 | -6.04 |
| CC(C)(C)c1nc(CN(Cc2cccnc2)C2CN3CCC2CC3)no1 (stereo not given) | -4.09 |
| CN1CC2(CCCN(Cc3ccc(Oc4ccccc4)cc3)C2)OC1=O (stereo not given) | 15.8 |
| COc1ccc2[nH]c3c(c2c1)CN(c1cc(NCCO)nc(N)n1)CC3 | 8.75 |
| CN1CCCN(c2cnn(Cc3ccncc3)c(=O)c2)CC1 | 6.75 |
| CNc1nc(C(=O)N2C[C@@H]3CCN(C)[C@@H]3C2)cs1 | -10.8 |
| CC(=O)N1CCC(C(=O)N2CCOC(CC3CCCCC3)C2)CC1 (stereo not given) | -13.7 |
| COc1cc(C)ccc1S(=O)(=O)N[C@H]1CN(C(C)=O)C[C@@H]1C1CC1 | 5.71 |
| CCC(CC)NCC(C)Oc1cccnc1 (stereo not given) | 8.26 |
| N#Cc1cccc(Oc2ccc(CN3CCCC3)cc2Cl)n1 | -16 |
| Cc1ccc(CN2CCC3(CCCN(Cc4ccc(F)c(F)c4)C3)C2)o1 (stereo not given) | 9.39 |
| COc1cccc(OCCc2nc3c(cc2C(N)=O)CCC3)c1 | 7.32 |
| COc1ccc(C(=O)N2C[C@@H](NC(=O)N(C)C)[C@H](C(C)C)C2)c(OC)n1 | 3.6 |
| CCN1CCC(CC(=O)N(C)CC(=O)c2ccc(O)cc2)CC1 | 1.73 |

| Compound | cytotoxicity at 10 µM [%] |
| --- | --- |
| Cc1nccc(N[C@H]2CN(C(=O)CCN3CCCC3=O)C[C@@H]2C(C)C)n1 | -6.3 |
| CCNC(=O)[C@@H]1C[C@H](N)CN1C1CCN(c2ccccc2OC)CC1 | -43.9 |
| OC1(CNCCSCc2ccccc2)CCCNC1 (stereo not given) | 1.84 |
| CC(C)[C@H]1CN(C2Cc3ccccc3C2)C[C@@H]1NS(C)(=O)=O | -16 |
| CN1CCN(Cc2ccc(-c3ccc(-c4ccn[nH]4)cc3)nc2)CC1 | 3.61 |
| Cc1cc(F)ccc1CN1CCCC(O)(CN2CCCC2)C1 (stereo not given) | -5.19 |
| COc1ccc(C2(C(=O)N3CC(c4cccnc4)C3)CC2(C)C)cc1 (stereo not given) | 12.3 |
| Cc1ccccc1C(=O)N1CCOC2(CNCCOC2)C1 (stereo not given) | -16.5 |
| COc1ccc(-c2cc(C3CCCCCN3S(=O)(=O)N(C)C)on2)cc1 (stereo not given) | 2.24 |
| Cn1ccnc1CN1CCCN(C(=O)c2ccc3cc[nH]c3c2)CC1 | -6.44 |
| Cc1ccccc1C1(C(=O)NCCN2CCC(C)CC2)CCOCC1 | 3.57 |
| Cc1nc(C2CCCN2CC(=O)NCCOc2ccc(F)cc2)no1 (stereo not given) | -9.63 |
| N#Cc1ccc(S(=O)(=O)NC(=O)C2CC2)c(C(F)(F)F)c1 | -11.1 |
| CC(C)n1cc(CN2CCCN(C(=O)c3cc(Cl)c[nH]3)CC2)cn1 | -10.9 |
| CCOc1ccc(Cl)cc1C1CCCCN1 (stereo not given) | 9.15 |
| CS(=O)(=O)N1CC[C@H]2O[C@H](C(=O)NCCc3ccccn3)CC[C@H]21 | 8.5 |
| O=C(c1cccc(Cl)c1)N1CCCn2c(CN3CCCCC3)nnc2C1 | 4.01 |
| CC(C)(C)C(=O)N1C[C@H](c2ccsc2)[C@H]2CN(Cc3cccs3)CC[C@H]21 | 12.7 |
| O=C(CC1CC1)N1CCO[C@H]2[C@H](OCCCn3cccn3)CC[C@@H]21 | 6.23 |
| Cc1ccc(CN2CC3(CCN(C(=O)c4cscn4)C3)C2)o1 | 5.28 |
| CN(C)CCN1CCOCC2(CCCN(C(=O)c3ccccn3)C2)C1 (stereo not given) | 6.67 |
| CC(C)COCC1CN(Cc2ccc3c(c2)OCO3)Cc2ncn(C)c21 (stereo not given) | -10.7 |
| Cc1ccc(CN2CCCn3nnc(COCCN(C)C)c3C2)s1 | -114 |
| O=C(NC[C@]12COC[C@H]1CN(Cc1ccco1)C2)c1ccccc1 | -2.53 |
| CN(Cc1cccnc1)C[C@H]1OC[C@@H]2CCN(C(=O)C3CC3)C[C@@H]21 | -117 |
| c1cncc(COCc2cncc3c2CCN(Cc2ccoc2)C3)c1 | -109 |
